Active and inactive are the calls of the source. No cut-off for these calls is given here.
Legend:
MT4 = experiment: Cytotoxicity against human MT4 cells after 3 days by CytoTox-Glo assay; format: cell-based; settings: mt4, 72 h
Summary of the method: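 MT4 cells cultured for 3 days with various compound concentrations. Cytotoxicity is read by CytoTox-Glo following the manufacturer's protocol. CC50 = concentration causing 50% reduction of cell viability.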

[1] = Selectivity index, ratio of CC50 for human MT4 cells to EC50 for Human immunodeficiency virus 1 NL4-3 infected in human MT4 cells; format: toxicity, cell-based; settings: read-out: Ratio CC50/EC50
Summary of the method: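 SI = CC50/EC50. CC50 is from a 3-day CytoTox-Glo assay on MT4 cells. EC50 is from MT4 cells infected with 50 TCID50/well NL4-3 Nanoluc-sec and given graded compound, with supernatant luciferase read on day 3 as 50% reduction.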

[2] = system: Human immunodeficiency virus 1; experiment: Antiviral activity against Human immunodeficiency virus 1 NL4-3 infected in human MT4 cells measured on day 3 post infection by Nano-Glo luciferase reporter gene assay; format: functional, organism-based; settings: Human immunodeficiency virus 1, NL4-3, MT4, 72 h
Summary of the method: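 HIV-1 NL4-3 Nanoluc-sec reporter virus at 50 TCID50/well infects MT4 cells (1 × 10⁵ cells/mL) in the presence of graded compound concentrations. On day 3 post-infection, supernatant is assayed for secreted NanoLuc luciferase.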

[3] = system: Human immunodeficiency virus 1; experiment: Reactivation of latent HIV1 infected in human J-Lat A2 cells assessed as increase in GFP expression at 10 to 50 nM after 72 hrs by flow cytometric method; format: functional, organism-based
Summary of the method: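 J-Lat (A2) cells (1×10⁶ cells/well) incubated with various concentrations of latency reversing agents at 37 °C for 72 h. GFP-expressing cells are quantified by flow cytometry.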

[4] = system: Human immunodeficiency virus 1; experiment: Reactivation of latent HIV1 infected in human U1 cells assessed as increase in p24 production after 72 hrs by ELISA; format: functional, organism-based; settings: Human immunodeficiency virus 1, U1, 72 h
Summary of the method: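 Latently infected U1 cells (2×10⁵ cells/mL) incubated with various compound concentrations at 37 °C for 72 h. Culture supernatant p24 is measured by ELISA. EC50 = concentration activating p24 production by 50%, fitted by non-linear regression.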

[5] = system: Human immunodeficiency virus 1; experiment: Potency index, ratio AZT EC50 to test compound EC50 for Human immunodeficiency virus 1 NL4-3 infected in human MT4 cells; format: functional
[6] = Cytotoxicity against human U937 cells after 3 days by CytoTox-Glo assay; format: cell-based, U-937
Summary of the method: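 U937 cytotoxicity is run by the same method as for MT4: 3-day culture with various compound concentrations, CytoTox-Glo read-out, and CC50 taken as 50% reduction of viability.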

Row | SMILES | CC50 (MT4) [nM] | selectivity ratio [1] | EC50 [2] [nM] | Activity [3] | EC50 [4] [nM] | Ratio EC50 [5] | CC50 at 72 h [6] [nM]
1 | CC1=C[C@]23C(=O)[C@@H](C=C(CO)[C@@H](O)[C@]2(O)[C@H]1O)[C@H]1[C@@H](C[C@H]3C)C1(C)C [INGENOL] | > 11500 | > 10 | > 11500 |  |  |  | 
2 | CC1=C[C@@H]2C(=O)[C@]3(C=C(C)[C@H](O)[C@@]3(O)[C@@H]1O)[C@H](C)C[C@@H]1[C@H]2C1(C)C | > 12000 | > 10 | > 12000 |  |  |  | 
3 | COc1ccc(C(=O)O[C@H]2C(C)=C[C@]34C(=O)[C@@H](C=C(C)[C@@H](O)[C@]23O)[C@H]2[C@@H](C[C@H]4C)C2(C)C)cc1 | > 8600 | > 64 | 134 |  |  |  | 
4 | COc1ccc(C(=O)O[C@@H]2C(C)=C[C@@H]3C(=O)[C@]4(C=C(C)[C@H](O)[C@@]24O)[C@H](C)C[C@@H]2[C@H]3C2(C)C)cc1 | > 8600 | > 20 | 434 |  |  |  | 
5 | CCCCCCCCCCCC(=O)O[C@@]12C[C@@H](C)[C@]34C=C(C)[C@H](OC(=O)C(C)C(C)C)[C@@]3(O)[C@H](O)C(CO)=C[C@H](C4=O)[C@@H]1C2(C)C (some centres undefined) | > 6200 | > 7500 | 0.8 |  |  |  | 
6 | C/C=C(/C)C(=O)O[C@H]1C(C)=C[C@]23C(=O)[C@@H](C=C(C)[C@@H](O)[C@]12O)[C@H]1[C@@H](C[C@H]3C)C1(C)C | > 9700 | > 22.8 | 426 |  |  |  | 
7 | C/C=C/C(=O)O[C@@H]1C(C)=C[C@@H]2C(=O)[C@]3(C=C(C)[C@H](O)[C@@]13O)[C@H](C)C[C@@H]1[C@H]2C1(C)C | > 10000 | > 16 | 630 |  |  |  | 
8 | CC1=C[C@@H]2C(=O)[C@]3(C=C(C)[C@H](O)[C@@]3(O)[C@@H]1OC(=O)c1ccc3ccccc3c1)[C@H](C)C[C@@H]1[C@H]2C1(C)C | > 8200 | > 179 | 15.5 |  |  |  | 
9 | C/C=C/C(=O)O[C@H]1C(C)=C[C@]23C(=O)[C@@H](C=C(C)[C@@H](O)[C@]12O)[C@H]1[C@@H](C[C@H]3C)C1(C)C | > 10000 | > 17 | 600 |  |  |  | 
10 | CC1=C[C@@H]2C(=O)[C@]3(C=C(C)[C@H](OC(=O)c4ccc5ccccc5c4)[C@@]3(O)[C@@H]1O)[C@H](C)C[C@@H]1[C@H]2C1(C)C | > 8200 | > 543 | 15.1 |  |  |  | 
11 | CC1=C[C@@H]2C(=O)[C@]3(C=C(C)[C@H](OC(=O)c4ccccc4)[C@@]3(O)[C@@H]1O)[C@H](C)C[C@@H]1[C@H]2C1(C)C | > 9200 | > 302 | 30.5 |  |  |  | 
12 | C/C=C(\C)C(=O)O[C@H]1C(C)=C[C@]23C(=O)[C@@H](C=C(C)[C@@H](O)[C@]12O)[C@H]1[C@@H](C[C@H]3C)C1(C)C |  | > 46 | 209 |  |  |  | 
13 | Cc1cn([C@H]2C[C@H](N=[N+]=[N-])[C@@H](CO)O2)c(=O)[nH]c1=O [ZIDOVUDINE] | > 400 |  |  |  |  |  | 
14 | C/C=C(/C)C(=O)O[C@H]1C(C)=C[C@]23C(=O)[C@@H](C=C(CO)[C@@H](O)[C@]12O)[C@H]1[C@@H](C[C@H]3C)C1(C)C [INGENOL MEBUTATE] | > 9300 | > 2070 | 4.5 | Active | 4.2 |  | 
15 | CC1=C[C@@H]2C(=O)[C@]3(C=C(C)[C@H](O)[C@@]3(O)[C@@H]1OC(=O)c1ccccc1)[C@H](C)C[C@@H]1[C@H]2C1(C)C | > 9200 | > 216 | 42.6 |  |  |  | 
16 | CC1=C[C@@H]2C(=O)[C@]3(C=C(C)[C@H](OC(=O)/C=C/c4ccccc4)[C@@]3(O)[C@@H]1O)[C@H](C)C[C@@H]1[C@H]2C1(C)C | > 8700 | > 45 | 188 |  |  |  | 
17 | CCCCCCCCCCCC(=O)O[C@@]12C[C@@H](C)[C@]34C=C(C)[C@H](O)[C@@]3(O)[C@H](O)C(CO)=C[C@H](C4=O)[C@@H]1C2(C)C | > 9200 | > 273 | 33.7 |  |  |  | 
18 | CCCCCCCC(=O)O[C@H]1C(C)=C[C@]23C(=O)[C@@H](C=C(C)[C@@H](O)[C@]12O)[C@H]1[C@@H](C[C@H]3C)C1(C)C | > 8700 | > 59.9 | 145 |  |  |  | 
19 | CC(=O)OCC1=C[C@@H]2C(=O)[C@]3(C=C(C)[C@H](O)[C@@]3(O)[C@@H]1O)[C@H](C)C[C@@H]1[C@H]2C1(C)C | > 10300 | > 10 | 1080 |  |  |  | 
20 | CC(=O)O[C@H]1C(C)=C[C@]23C(=O)[C@@H](C=C(C)[C@@H](OC(=O)c4ccccc4)[C@]12O)[C@H]1[C@@H](C[C@H]3C)C1(C)C | > 8400 | > 23 | 367 |  |  |  | 
21 | CC1=C[C@]23C(=O)[C@@H](C=C(CO)[C@@H](O)[C@]2(O)[C@H]1OC(=O)c1ccc2ccccc2c1)[C@H]1[C@@H](C[C@H]3C)C1(C)C | > 8000 | > 6150 | 1.3 | Active | 2.4 | 10 | > 20000
22 | CC1=C[C@@H]2C(=O)[C@]3(C=C(C)[C@H](O)[C@@]3(O)[C@@H]1OC(=O)/C=C/c1ccccc1)[C@H](C)C[C@@H]1[C@H]2C1(C)C | > 8700 | > 22 | 396 |  |  |  | 

Source: ChEMBL document CHEMBL4270568, “Identification, structural modification, and dichotomous effects on human immunodeficiency virus type 1 (HIV-1) replication of ingenane esters from Euphorbia kansui” (Eur J Med Chem, 2018)
